Results on 31 compounds are retold here after ChEMBL document CHEMBL4680304, “Synthesis and evaluation of new phenyl acrylamide derivatives as potent non-nucleoside anti-HBV agents” (Bioorg Med Chem, 2021).

Each structure is given as a SMILES string.

Data set [1] can be described thus: Cytotoxicity against human HepG2 2.2.15 cell line assessed as cell viability measured after 72 hrs by MTT assay. It is filed as cell-based. The note with it: HepG2 2.2.15 cells. The gist of the method: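 HepG2 2.2.15 cells were precultured for 24 h, then incubated with compound for 72 h. Viability was read as MTT absorbance at 490 nm relative to untreated cells on the same plate. CC50 is the concentration causing 50% cell death.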
A general note: Tetrazolium assays rely on reduction of a dye to a coloured formazan, in cell work by metabolically active cells.

The test system of data set [2] is Hepatitis B virus. In words: Antiviral activity against HBV infected in human HepG2 2.2.15 cells assessed as decrease in extracellular viral DNA level at 0.8 uM measured after incubation of 6 days by RT-PCR analysis. In kind it is functional. The note with it: HepG2 2.2.15, 144 h, time 6 day. Summed up: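 HepG2 2.2.15 cells, which stably carry the HBV genome, were grown in DMEM with 10% FBS, penicillin/streptomycin and 0.38 mg/mL G418. They were seeded at 2×10^5/well and allowed to recover for 24 h. Cells were then exposed to 0.8 µM compound for 6 days, with medium changed every 2 days. HBV DNA was quantified by real-time PCR and expressed as % inhibition versus control.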

A short description of data set [3]: Selectivity index, ratio of CC50 for human HepG2 2.2.15 to IC50 of antiviral activity against HBV infected in human HepG2 2.2.15 cells assessed as decrease in extracellular viral DNA level measured after incubation of 6 days by RT-PCR analysis. In kind it is toxicity, cell-based. The note with it: time 6 day, read-out: Selectivity Index. Summed up:
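SI was calculated as the CC50 in HepG2 2.2.15 cells (72 h MTT) divided by the IC50 for HBV DNA inhibition. That IC50 came from HepG2 2.2.15 cells treated for 6 days with medium changed every 2 days, with HBV DNA quantified by real-time PCR.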

Data set [4] deals with Hepatitis B virus. In words: Antiviral activity against HBV infected in human HepG2 2.2.15 cells assessed as decrease in extracellular viral DNA level measured after incubation of 6 days by RT-PCR analysis. In kind it is functional, organism-based. As to conditions: HepG2 2.2.15, 144 h. The gist of the method:
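Cells were HepG2 2.2.15 (stable HBV genome), seeded at 2×10^5/well and recovered for 24 h. Dose-dependent exposure to compound lasted 6 days, with medium replaced every 2 days. HBV DNA was measured by real-time PCR. IC50 is the concentration giving 50% inhibition of HBV DNA replication, reported as mean ± SD of triplicate experiments.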

Broadly, the CC50 is the concentration at which the toxic effect on the cells reaches its halfway point. A word on the inhibition: it is the drop in the measured response relative to a control, in per cent. Broadly, the IC50 is the midpoint of a concentration-inhibition curve.

Turning to `Cc1cccc(C(=O)N/C(C(=O)N[C@H](CO)Cc2ccccc2)=C(\Br)c2ccccc2)c1`, the CC50 at 72 h in data set [1] is over 100 µM. The inhibition at 0.8 µM in the data set with Hepatitis B virus [2] worked out at 2.94%.
With `Cc1cc(F)ccc1C(=O)N/C(C(=O)N[C@H](CO)Cc1ccccc1)=C(\Br)c1ccccc1`, the selectivity ratio at 144 h in data set [3] is over 303. For the same compound, the CC50 at 72 h in data set [1] is over 100 µM. Moreover, in the data set on Hepatitis B virus [4], the IC50 turned out to be 0.33 µM. In the data set with Hepatitis B virus [2], the inhibition at 0.8 µM amounted to 83.2%.
`Cc1ccccc1C(=O)N/C(C(=O)N[C@H](CO)Cc1ccccc1)=C(\Br)c1ccccc1`: the CC50 at 72 h in data set [1] is over 100 µM. The inhibition at 0.8 µM in the data set on Hepatitis B virus [2] was found to be 5.75%.
Regarding `Cc1cccc(/C(Br)=C(/NC(=O)c2ccccc2)C(=O)N[C@H](CO)Cc2ccccc2)c1`, the CC50 at 72 h in data set [1] was over 100 µM. Besides, the inhibition at 0.8 µM in the data set with Hepatitis B virus [2] was 57.3%.
The corresponding values for `O=C(N[C@H](CO)Cc1ccccc1)/C(NC(=O)c1ccc(F)cc1Cl)=C(/Br)c1ccccc1` are over 100 µM and 56.1%.
In the case of `O=C(N[C@H](CO)Cc1ccccc1)/C(NC(=O)c1ccccc1)=C(/Br)c1cccc(Cl)c1`, the CC50 at 72 h in data set [1] was over 100 µM. In the data set with Hepatitis B virus [2], the inhibition at 0.8 µM was 48.2%.
The corresponding values for `O=C(N[C@H](CO)Cc1ccccc1)/C(NC(=O)c1ccccc1)=C(/Br)c1cccc(C(F)(F)F)c1` are over 100 µM and 23.1%.
In the case of `COc1cccc(/C(Br)=C(/NC(=O)c2ccccc2)C(=O)N[C@H](CO)Cc2ccccc2)c1`, in data set [1], the CC50 at 72 h is over 100 µM. Moreover, in the data set with Hepatitis B virus [2], the inhibition at 0.8 µM is 48.9%.
The corresponding values for `COc1ccccc1C(=O)N/C(C(=O)N[C@H](CO)Cc1ccccc1)=C(\Br)c1ccccc1` are over 100 µM and 11.9%.
Consider `O=C(N[C@H](CO)Cc1ccccc1)/C(NC(=O)c1ccccc1)=C(/Br)c1cccc([N+](=O)[O-])c1`, for which the CC50 at 72 h in data set [1] is 93.7 µM. Also, the inhibition at 0.8 µM with Hepatitis B virus [2] came to 2.28%.
The corresponding values for `CN(C)CCCOc1cccc(/C(Br)=C(/NC(=O)c2ccccc2)C(=O)N[C@H](CO)Cc2ccccc2)c1` are 85.6 µM and 37.7%.
As to `O=C(N[C@H](CO)Cc1ccccc1)/C(NC(=O)c1ccc(F)cc1F)=C(/Br)c1ccccc1`, the CC50 at 72 h in data set [1] is over 100 µM. Further, the inhibition at 0.8 µM with Hepatitis B virus [2] came to 58.1%.
For the compound `O=C(N[C@H](CO)Cc1ccccc1)/C(NC(=O)c1cccc(F)c1)=C(/Br)c1ccccc1`, in data set [1], the CC50 at 72 h is over 100 µM. For the same compound, the inhibition at 0.8 µM in the data set with Hepatitis B virus [2] stood at 9.07%.
As to `O=C(N[C@H](CO)Cc1ccccc1)/C(NC(=O)c1ccccc1)=C(/Br)c1cccc(O)c1`, in data set [1], the half-maximal cytotoxic concentration (CC50) at 72 h amounted to 99.5 µM. For the same compound, in the data set with Hepatitis B virus [2], the inhibition at 0.8 µM turned out to be 29.6%.
`CC(=O)Oc1cccc(/C(Br)=C(/NC(=O)c2ccccc2)C(=O)N[C@H](CO)Cc2ccccc2)c1`: in data set [1], the half-maximal cytotoxic concentration (CC50) at 72 h is over 100 µM. The inhibition at 0.8 µM with Hepatitis B virus [2] turned out to be 32.4%.
The matching figures for `O=C(N[C@H](CO)Cc1ccccc1)/C(NC(=O)c1cccc(Cl)c1)=C(/Br)c1ccccc1`: over 100 µM and 5.36%.
The corresponding values for `COc1cccc(C(=O)N/C(C(=O)N[C@H](CO)Cc2ccccc2)=C(\Br)c2ccccc2)c1` are over 100 µM and 4.89%.
Turning to `O=C(N[C@H](CO)Cc1ccccc1)/C(NC(=O)c1cc(Cl)cc(Cl)c1)=C(/Br)c1ccccc1`, in data set [3], the selectivity ratio at 144 h was over 370. Moreover, in data set [1], the CC50 at 72 h is over 100 µM. Further, the half-inhibitory concentration (IC50) in the data set with Hepatitis B virus [4] was determined as 0.27 µM. In the data set on Hepatitis B virus [2], the inhibition at 0.8 µM was 83.8%.
In the case of `O=C(N[C@H](CO)Cc1ccccc1)/C(NC(=O)c1ccccc1F)=C(/Br)c1ccccc1`, the CC50 at 72 h in data set [1] is over 100 µM. In the data set on Hepatitis B virus [2], the inhibition at 0.8 µM amounted to 33.6%.
The corresponding values for `O=C(N[C@H](CO)Cc1ccccc1)/C(NC(=O)c1cccc(Br)c1)=C(/Br)c1ccccc1` are over 100 µM and 2.48%.
As to `O=C(N[C@H](CO)Cc1ccccc1)/C(NC(=O)c1ccccc1Cl)=C(/Br)c1ccccc1`, the CC50 at 72 h in data set [1] was over 100 µM. For the same compound, the inhibition at 0.8 µM with Hepatitis B virus [2] is 13.9%.
The matching figures for `O=C(N[C@H](CO)Cc1ccccc1)/C(NC(=O)c1ccccc1)=C(/Br)c1cccc(Br)c1`: over 100 µM and 14.4%.
`O=C(N[C@H](CO)Cc1ccccc1)/C(NC(=O)c1ccccc1)=C(/Br)c1cccc(F)c1`: in data set [1], the CC50 at 72 h was over 100 µM. Besides, the inhibition at 0.8 µM in the data set on Hepatitis B virus [2] turned out to be 42.6%.
Take `O=C(N[C@H](CO)Cc1ccccc1)/C(NC(=O)c1ccc(F)c(F)c1)=C(/Br)c1ccccc1`: in data set [3], the selectivity ratio at 144 h is over 208. Further, the cytotoxic concentration (CC50) at 72 h in data set [1] is over 100 µM. In addition, in the data set on Hepatitis B virus [4], the IC50 came to 0.48 µM. Also, the inhibition at 0.8 µM with Hepatitis B virus [2] worked out at 73.7%.
`COc1ccc(C(=O)N/C(C(=O)N[C@H](CO)Cc2ccccc2)=C(\Br)c2ccccc2)cc1`: in data set [1], the CC50 at 72 h is over 100 µM. The inhibition at 0.8 µM in the data set with Hepatitis B virus [2] is 6.25%.
On to `O=C(N[C@H](CO)Cc1ccccc1)/C(NC(=O)c1ccc(Cl)cc1)=C(/Br)c1ccccc1`, for which the selectivity ratio at 144 h in data set [3] was over 232. Further, the CC50 at 72 h in data set [1] was over 100 µM. Besides, the IC50 in the data set with Hepatitis B virus [4] is 0.43 µM. For the same compound, the inhibition at 0.8 µM in the data set with Hepatitis B virus [2] worked out at 70.7%.
With `O=C(N[C@H](CO)Cc1ccccc1)/C(NC(=O)c1ccc(Br)cc1)=C(/Br)c1ccccc1`, in data set [1], the CC50 at 72 h is over 100 µM. Further, in the data set on Hepatitis B virus [2], the inhibition at 0.8 µM came to 43%.
Consider `O=C(N[C@H](CO)Cc1ccccc1)/C(NC(=O)c1ccccc1Br)=C(/Br)c1ccccc1`, for which the CC50 at 72 h in data set [1] is over 100 µM. In addition, the inhibition at 0.8 µM in the data set on Hepatitis B virus [2] stood at 17.2%.
For the compound `CCN(CC)CCOc1cccc(/C(Br)=C(/NC(=O)c2ccccc2)C(=O)N[C@H](CO)Cc2ccccc2)c1`, the CC50 at 72 h in data set [1] was 83.6 µM. For the same compound, the inhibition at 0.8 µM with Hepatitis B virus [2] is 56.5%.
Regarding `CN(C)CCOc1cccc(/C(Br)=C(/NC(=O)c2ccccc2)C(=O)N[C@H](CO)Cc2ccccc2)c1`, the CC50 at 72 h in data set [1] is 94.7 µM. For the same compound, in the data set with Hepatitis B virus [2], the inhibition at 0.8 µM was determined as 58.4%.
As for `Cc1ccc(C(=O)N/C(C(=O)N[C@H](CO)Cc2ccccc2)=C(\Br)c2ccccc2)cc1`, the half-maximal cytotoxic concentration (CC50) at 72 h in data set [1] is over 100 µM. For the same compound, the inhibition at 0.8 µM in the data set with Hepatitis B virus [2] was determined as 47.4%.
